Values belong to the molecule of their own block, whether it stands above or below them.
Legend:
[1] = molecular target: T1, ATP-dependent translocase ABCB1 (Homo sapiens, UniProt P08183); assay: Inhibition of MDR1 (unknown origin) expressed in MDCK cells assessed as reduction in calcein-AM efflux preincubated for 30 mins followed by calcein-AM addition measured after 30 mins by spectrofluorimetric method; format: cell-based
[2] = molecular target: T1, ATP-dependent translocase ABCB1; assay: Inhibition of MDR1 (unknown origin) expressed in MDCK cells assessed as potentiation of doxorubicin-induced cytotoxicity preincubated for 24 hrs followed by doxorubicin addition measured after 72 hrs by MTT assay; format: cell-based
How it was run: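 MDCK-MDR1 cells were seeded at 10,000/well, and compound was added at 0.1, 1 and 10 µM on day 2. On day 3 the medium was replaced with compound plus 10 µM doxorubicin. The 72 h run ended with MTT (0.5 mg/mL, 3 h, 37 °C) and DMSO solubilization, read at 570/630 nm. Growth is % of drug-free control, compared against doxorubicin alone by one-way ANOVA with Bonferroni post-hoc.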

MDCK = assay: Cytotoxicity against MDCK cells expressing MDR1 assessed as reduction in cell viability at 10 uM after 72 hrs by MTT assay; format: ADME, cell-based, Canis lupus familiaris; conditions: dog
How it was run: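 MDCK-MDR1 cells (DMEM high glucose, 10% FBS, 37 °C, 5% CO2) were seeded at 10,000/well. Compound was added at 0.1, 1 and 10 µM the next day. On day 3 the medium was replaced with compound alone, and the 72 h run ended with MTT (0.5 mg/mL, 3 h, 37 °C). Formazan was dissolved in DMSO and read at 570/630 nm. Viability is % of untreated control with solvent controls, from 2-3 independent experiments in triplicate.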

T1 sequence (P08183 whole entry): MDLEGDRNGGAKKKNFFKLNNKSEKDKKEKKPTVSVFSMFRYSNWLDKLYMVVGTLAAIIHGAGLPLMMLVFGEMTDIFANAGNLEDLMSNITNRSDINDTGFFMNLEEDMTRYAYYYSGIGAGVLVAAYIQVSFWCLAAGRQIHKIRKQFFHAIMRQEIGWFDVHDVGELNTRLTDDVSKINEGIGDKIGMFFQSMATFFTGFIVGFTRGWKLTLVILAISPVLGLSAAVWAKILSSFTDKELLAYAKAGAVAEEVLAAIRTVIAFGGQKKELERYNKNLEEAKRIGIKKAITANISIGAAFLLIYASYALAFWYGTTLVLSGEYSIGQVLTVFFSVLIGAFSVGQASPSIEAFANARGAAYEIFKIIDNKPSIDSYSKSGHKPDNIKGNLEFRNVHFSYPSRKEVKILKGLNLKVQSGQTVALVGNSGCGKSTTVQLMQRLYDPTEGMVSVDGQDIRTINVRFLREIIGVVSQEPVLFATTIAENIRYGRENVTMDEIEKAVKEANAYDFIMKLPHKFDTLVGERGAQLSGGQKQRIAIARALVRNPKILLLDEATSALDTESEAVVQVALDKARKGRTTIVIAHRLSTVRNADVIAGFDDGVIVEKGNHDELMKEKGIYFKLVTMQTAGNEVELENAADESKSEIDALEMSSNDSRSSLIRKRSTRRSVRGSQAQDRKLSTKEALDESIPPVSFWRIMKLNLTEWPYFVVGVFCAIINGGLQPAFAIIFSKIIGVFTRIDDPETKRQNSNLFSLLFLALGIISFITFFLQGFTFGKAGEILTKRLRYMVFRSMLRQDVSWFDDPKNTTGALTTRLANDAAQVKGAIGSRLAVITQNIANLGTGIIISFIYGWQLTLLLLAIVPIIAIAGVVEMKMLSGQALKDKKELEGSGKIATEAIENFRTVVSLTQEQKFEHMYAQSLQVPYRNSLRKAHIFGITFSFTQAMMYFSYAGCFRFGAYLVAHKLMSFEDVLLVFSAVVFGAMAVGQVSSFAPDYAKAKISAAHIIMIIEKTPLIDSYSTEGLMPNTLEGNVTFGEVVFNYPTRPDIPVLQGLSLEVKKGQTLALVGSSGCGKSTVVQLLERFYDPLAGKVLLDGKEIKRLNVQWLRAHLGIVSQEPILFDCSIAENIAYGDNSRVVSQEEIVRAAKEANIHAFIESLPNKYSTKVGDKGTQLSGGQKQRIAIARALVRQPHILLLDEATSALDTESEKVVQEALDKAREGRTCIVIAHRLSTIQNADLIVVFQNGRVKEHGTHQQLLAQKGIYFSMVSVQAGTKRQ

Compound: COc1cc2c(cc1OC)CN(CCCCCOc1ccc3c(C)c(Cl)c(=O)oc3c1)CC2
- IC50 [1]: 460 nM

Compound: Cc1c(C)c2ccc(OCCCCCN3CCc4ccccc4C3)cc2oc1=O
- IC50 [1]: 550 nM
- inhibition (INH) [2]: Dose-dependent effect
- Activity (MDCK): Non-Toxic

Compound: COc1cc2c(cc1OC)CN(CCCCCOc1ccc3c(c1)oc(=O)c1ccccc13)CC2
- IC50 [1]: 330 nM

Compound: COc1cc2c(cc1OC)CN(CCCCOc1ccc3cc(-c4ccccc4)c(=O)oc3c1)CC2
- IC50 [1]: 410 nM

Compound: COc1cc2c(cc1OC)CN(CCCCOc1ccc3c(C)c(Cl)c(=O)oc3c1)CC2
- IC50 [1]: 560 nM

Compound: COc1cc2c(cc1OC)CN(CC/C=C1\CCCc3c(OC)cccc31)CC2
- IC50 [1]: 1200 nM

Compound: Cc1c(C)c2ccc(OCCCCN3CCc4ccccc4C3)cc2oc1=O
- IC50 [1]: 910 nM

Compound: COc1cc2c(cc1OC)CN(Cc1cccc(COc3ccc4ccc(=O)oc4c3)c1)CC2
- IC50 [1]: 770 nM

Compound: Cc1c(C)c2ccc(OCCN3CCc4ccccc4C3)cc2oc1=O
- IC50 [1]: 15000 nM

Compound: COc1cc2c(cc1OC)CN(CCCCCOc1ccc3cc(-c4ccccc4)c(=O)oc3c1)CC2
- IC50 [1]: 390 nM
- inhibition (INH) [2]: Dose-dependent effect
- Activity (MDCK): Non-Toxic

Compound: COc1cc2c(cc1OC)CN(CCCCCOc1ccc3c(C)c(Br)c(=O)oc3c1)CC2
- IC50 [1]: 280 nM
- inhibition (INH) [2]: Dose-dependent effect
- Activity (MDCK): Non-Toxic

Compound: COc1cc2c(cc1OC)CN(CCCCCOc1ccc3c(C)c(-c4ccccc4)c(=O)oc3c1)CC2
- IC50 [1]: 220 nM
- inhibition (INH) [2]: Dose-dependent effect
- Activity (MDCK): Non-Toxic

Compound: Cc1c(C)c2ccc(OCCCN3CCc4ccccc4C3)cc2oc1=O
- IC50 [1]: 2700 nM

Further lines, with some results ahead:

- IC50 [1]: 380 nM
Compound: COc1cc2c(cc1OC)CN(CCOc1ccc3c(C)c(C)c(=O)oc3c1)CC2

- IC50 [1]: 160 nM
Compound: COc1cc2c(cc1OC)CN(Cc1ccccc1COc1ccc3c(C)c(C)c(=O)oc3c1)CC2

- IC50 [1]: 190 nM
Compound: COc1cc2c(cc1OC)CN(Cc1ccc(COc3ccc4c(C)c(C)c(=O)oc4c3)cc1)CC2

- IC50 [1]: 1000 nM
Compound: COc1cc2c(cc1OC)CN(C/C=C/COc1ccc3c(C)c(C)c(=O)oc3c1)CC2

- IC50 [1]: 190 nM
Compound: COc1cc2c(cc1OC)CN(CCCOc1ccc3c(C)c(C)c(=O)oc3c1)CC2

- IC50 [1]: 150 nM
Compound: COc1cc2c(cc1OC)CN(CCCCOc1ccc3c(C)c(C)c(=O)oc3c1)CC2

- IC50 [1]: 160 nM
Compound: COc1cc2c(cc1OC)CN(Cc1cccc(COc3ccc4c(C)c(C)c(=O)oc4c3)c1)CC2

- IC50 [1]: 220 nM
Compound: COc1cc2c(cc1OC)CN(CCCCCCOc1ccc3c(C)c(C)c(=O)oc3c1)CC2

- IC50 [1]: 70 nM
Compound: COc1cc2c(cc1OC)CN(CCCCCOc1ccc3c(C)c(C)c(=O)oc3c1)CC2
- inhibition (INH) [2]: Dose-dependent effect
- Activity (MDCK): Non-Toxic

- IC50 [1]: 190 nM
Compound: COc1cc2c(cc1OC)CN(CCc1ccc(COc3ccc4c(C)c(C)c(=O)oc4c3)cc1)CC2
- inhibition (INH) [2]: Dose-dependent effect
- Activity (MDCK): Non-Toxic

— ChEMBL document CHEMBL4325869, “1,2,3,4-Tetrahydroisoquinoline/2H-chromen-2-one conjugates as nanomolar P-glycoprotein inhibitors: Molecular determinants for affinity and selectivity over multidrug resistance associated protein 1” (Eur J Med Chem, 2019)
